Results taken from article PMC3172365 (Biochemistry, 2011).

Target: T1, E. coli MutL (Escherichia coli, UniProt P23367)
T1 sequence (P23367 1-615): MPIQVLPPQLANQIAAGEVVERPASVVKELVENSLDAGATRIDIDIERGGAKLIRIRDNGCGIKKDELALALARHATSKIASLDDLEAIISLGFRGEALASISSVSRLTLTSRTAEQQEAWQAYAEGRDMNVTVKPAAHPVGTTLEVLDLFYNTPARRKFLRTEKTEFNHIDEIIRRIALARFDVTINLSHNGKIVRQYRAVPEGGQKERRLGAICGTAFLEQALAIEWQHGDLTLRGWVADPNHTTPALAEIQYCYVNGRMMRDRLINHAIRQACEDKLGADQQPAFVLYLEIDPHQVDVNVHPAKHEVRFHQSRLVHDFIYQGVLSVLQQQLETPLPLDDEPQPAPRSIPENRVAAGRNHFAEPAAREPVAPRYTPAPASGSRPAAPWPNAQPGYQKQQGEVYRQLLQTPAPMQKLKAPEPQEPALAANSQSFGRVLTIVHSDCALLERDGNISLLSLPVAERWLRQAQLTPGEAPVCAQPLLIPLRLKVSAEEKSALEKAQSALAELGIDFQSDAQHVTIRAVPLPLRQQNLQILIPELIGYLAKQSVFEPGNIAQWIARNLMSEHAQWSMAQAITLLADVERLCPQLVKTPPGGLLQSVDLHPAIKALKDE
Test: analytical sedimentation velocity titration
Assay type: binding
How it was run: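 Sedimentation velocity at 42,000 rpm and 25°C with purified MutL dialyzed into Buffer M (50 mM potassium phosphate pH 7.4, 50 mM KCl, 0.1 mM EDTA, 1 mM 2-mercaptoethanol) and filtered. Loading was 0.25–3.94 µM monomer, alone or with 1 mM MgCl2 + 35 µM AMPPNP (scanned 230/280 nm), or 1.75 µM dimer with varied AMPPNP (scanned 292 nm). Scans every 2.5 min gave c(s) distributions and weight-average s20,w.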

Nc1ncnc2c1ncn2[C@@H]1O[C@H](COP(=O)(O)OP(=O)(O)NP(=O)(O)O)[C@@H](O)[C@H]1O [AMPPNP]
Kd: 25.6 µM
